The source of these data is paper PMC4938767 (Structure (London, England : 1993), 2016).

Data set [1] has as its system substrate polypeptide MKAV24. The data set is classed as biochemical. The note with it: for Wild-type efficiency (%): catalytic efficiency relative to hNaa60 WT; for Kcat/Km: hNaa60 variant, substrate peptide MKAV24, 50 mM HEPES pH 7.5, 100 mM NaCl, 2 mM EDTA, DTNB, 412 nm; for reduction in catalytic efficiency: substrate MKAV24, compared to hNaa60 WT; for change in Km (in words): substrate MKAV24, vs hNaa60 WT; for catalytic efficiency (in words): β3–β4 loop contact mutants. The method, boiled down: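 Purified hNaa60 variants (His-SUMO tag cleaved, nickel-purified) with peptide and Ac-CoA in assay buffer, quenched with 3.2 M guanidinium-HCl/100 mM sodium phosphate pH 6.8. CoA detected with DTNB (2 mM final) at 412 nm, negative-control background subtracted. Thiophenolate quantified with ε = 13.7 × 103 M−1 cm−1. Rates taken in the linear phase and fitted for kinetic constants.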

Data set [2] can be described thus: DSF / purification stability of hNaa60 point mutants. Particulars: for stability on purification (in words): data not shown; for initial fluorescence (in words): vs hNaa60 WT.
The next data set concerns hNaa60 1–184. Put plainly: Size-exclusion chromatography, dimer to monomer transition. The arrangement: species or system human. Particulars: with Ac-CoA.
For the next data set, the system named is other acetyltransferases. The note with it: ref De Angelis et al., 1998; Thompson et al., 2001; cited from earlier work.
Data set [3] has as its system N-terminal acetyltransferase Naa50. Particulars: ref Evjenth et al., 2012; cited from earlier work.

As for “L140A: hNaa60 point mutant, M1p hydrophobic pocket”, in data set [1] (substrate MKAV24), the “Wild-type efficiency (%)” value is 56.0% and the “catalytic efficiency (kcat/Km) as fold of hNaa60 WT” value is “approximately 0.5 fold”. In addition, in data set [1], the Kcat/Km was 210 M⁻¹ s⁻¹.

With “P35A: hNaa60 point mutant, M1p hydrophobic pocket”, in data set [1], the Kcat/Km came out at 60 M⁻¹ s⁻¹, the “reduction in catalytic efficiency” value is on record as roughly 6 fold and the “change in Km (in words)” value is recorded as “small increase in Km”.

Turning to “I36A: hNaa60 point mutant, M1p hydrophobic pocket”, in data set [1], the Kcat/Km came out at 60 M⁻¹ s⁻¹, the “reduction in catalytic efficiency” value is recorded as roughly 6 fold and the “change in Km (in words)” value is on record as “small increase in Km”. In data set [2] (DSF), the “destabilization compared to hNaa60 WT (in words)” value was “did not show any signs of destabilization”.

Regarding “H138F: hNaa60 point mutant, catalytic residue”, the “stability on purification (in words)” value in data set [2] was “unstable and could not be purified”.

Consider “I167A: hNaa60 point mutant, M1p hydrophobic pocket”, for which, in data set [1] (substrate MKAV24), the “Wild-type efficiency (%)” value is 33.3%. In data set [1], the Kcat/Km turned out to be 123 M⁻¹ s⁻¹, the “reduction in catalytic efficiency” value is roughly 3 fold and the “change in Km (in words)” value is “small increase in Km”.

In the case of P35A/I36A/I167A: hNaa60 triple mutant, in data set [1] (substrate MKAV24), the “Wild-type efficiency (%)” value is less than 10% and the “catalytic activity (in words)” value is “not able to detect any catalytic activity”.

In the case of `CC(=O)SCCNC(=O)CCNC(=O)[C@H](O)C(C)(C)COP(=O)(O)OP(=O)(O)OC[C@H]1O[C@@H](n2cnc3c(N)ncnc32)[C@H](O)[C@@H]1OP(=O)(O)O` [Ac-CoA, acetyl CoA], the “elution of hNaa60 1–184 (oligomeric state, in words)” value in the data set with hNaa60 1–184 is “elutes at a column volume corresponding to twice the theoretical size of the enzyme”.

Regarding “Y164F: hNaa60 point mutant, β3–β4 loop contact”, in data set [1] (substrate MKAV24), the “Wild-type efficiency (%)” value was 154.9%. In data set [1], the Kcat/Km was determined as 585 M⁻¹ s⁻¹. Moreover, in data set [2] (DSF), the “destabilization compared to hNaa60 WT (in words)” value is on record as “clearly destabilized compared to hNaa60 WT”.

As for “Y97F: hNaa60 point mutant, catalytic residue”, in data set [1] (substrate MKAV24), the “Wild-type efficiency (%)” value was less than 10% and the “catalytic activity (in words)” value is “complete loss of catalytic activity”.

As to “Y38A: hNaa60 point mutant, peptide anchoring residue”, in data set [1] (substrate MKAV24), the “Wild-type efficiency (%)” value was less than 10% and the “catalytic activity (in words)” value is reported as “complete loss of catalytic activity”.

For the compound “Y165F: hNaa60 point mutant, peptide anchoring residue”, the “Wild-type efficiency (%)” value in data set [1] (substrate MKAV24) was 24.4%. Further, in data set [1], the Kcat/Km came out at 90 M⁻¹ s⁻¹ and the “reduction in catalytic efficiency” value is given as “approximately 4 fold”.

For the compound WT: wild-type hNaa60 enzyme, the “Wild-type efficiency (%)” value in data set [1] (substrate MKAV24) is given as 100%. For the same compound, the “melting point (apo)” value in data set [2] (DSF, apo hNaa60) is 47.9 °C.

With “D81A: hNaa60 point mutant, β3–β4 loop contact”, in data set [1] (substrate MKAV24), the “Wild-type efficiency (%)” value is 136.9% and the “catalytic efficiency (in words)” value was “modest overall effect on catalytic efficiency”. Besides, the Kcat/Km in data set [1] turned out to be 518 M⁻¹ s⁻¹. In data set [2] (DSF), the “destabilization compared to hNaa60 WT (in words)” value is “clearly destabilized compared to hNaa60 WT” and the “initial fluorescence (in words)” value was “higher initial fluorescence”.

With “Y164A: hNaa60 point mutant, β3–β4 loop contact”, the “Wild-type efficiency (%)” value in data set [1] (substrate MKAV24) amounted to 141.7%. The Kcat/Km in data set [1] was 535 M⁻¹ s⁻¹.

In the case of “I84A: hNaa60 point mutant, β3–β4 loop contact”, in data set [1] (substrate MKAV24), the “Wild-type efficiency (%)” value is 200.4% and the “catalytic efficiency (in words)” value is on record as “modest overall effect on catalytic efficiency”. Also, in data set [1], the Kcat/Km is 758 M⁻¹ s⁻¹. In data set [2] (DSF), the “destabilization compared to hNaa60 WT (in words)” value was “clearly destabilized compared to hNaa60 WT” and the “initial fluorescence (in words)” value is “higher initial fluorescence”.

With “H138A: hNaa60 point mutant, catalytic residue”, the “stability on purification (in words)” value in data set [2] was “unstable and could not be purified”.

With `CCNC(=O)CCNC(=O)[C@H](O)C(C)(C)COP(=O)(O)OP(=O)(O)OC[C@H]1O[C@@H](n2cnc3c(N)ncnc32)[C@H](O)[C@@H]1OP(=O)(O)O` [desulfoCoA], the “inhibitor type (other acetyltransferases)” value with other acetyltransferases was “competitive inhibitor”. The “inhibitor type (Naa50)” value in data set [3] is “competitive inhibitor”.
